Assay results pooled from the literature.
Each line is one published result; the experiments were not run side by side.
Target: Casein kinase I isoform epsilon (CSNK1E, Homo sapiens, UniProt P49674)

O=c1c2ccccc2[nH]c(=S)n1CCN1CCC(=C(c2ccc(F)cc2)c2ccc(F)cc2)CC1 — remaining activity (enzyme activity; inhibitor; 0.5 µM): 100%
CC(C)(O)c1cncc(-c2nc3ccc(F)cc3n2C2CC2)c1 — remaining binding (cell-free assay; competition with immobilised ligand; 1 µM): 100%
Cn1c2c(c3ccc(Cl)c(Cl)c31)C(C#N)C(C)(C)NC2=O (stereo not shown) — ΔTm (thermal stability; DSF; 10 µM): 1.3 °C
COc1cc2ncnc(Nc3ccc(Oc4ccccc4)cc3C)c2cc1OC — inhibition (enzyme activity; inhibitor; 1 µM): 2%
COc1cc2ncnc(Nc3ccc(F)c(Cl)c3)c2cc1OCCCN1CCOCC1 — remaining activity (enzyme activity; 0.5 µM): 106%
Cc1sc(C(=O)NC2COC2)cc1-n1cc(NC(=O)Nc2c(F)cccc2Cl)cn1 — remaining activity (enzyme activity; inhibitor; 10 µM): 97.9%
Cc1ccc(C(=O)Nc2ccc(CN3CCN(C)CC3)c(C(F)(F)F)c2)cc1C#Cc1cnc2cccnn12 — remaining activity (enzyme activity; inhibitor; 23.5 nM): 88%
CC(C)(O)[C@H]1CC[C@H](Nc2ccc3ncc(-c4cccc(C(F)(F)F)c4)n3n2)CC1 — remaining activity (enzyme activity; inhibitor; 1 µM): 78.5%
CN([C@@H]1CCc2c(CC(=O)O)c3ccccc3n2C1)S(=O)(=O)c1ccc(F)cc1 — remaining binding (cell-free assay; competition with immobilised ligand; 1 µM): 90%
Cn1c2c(c3ccc(Cl)c(Cl)c31)C(C#N)C1(CCOCC1)NC2=O (stereo not shown) — ΔTm (thermal stability; DSF; 10 µM): 0.4 °C
CN(C)C(=O)Cn1cc(-c2nc(C3(c4ccc(-c5cnc(N)nc5)cc4)CC3)no2)cn1 — remaining binding (cell-free assay; competition with immobilised ligand; 1 µM): 100%
CCN(CC)CCNC(=O)c1c(C)[nH]c(/C=C2\C(=O)Nc3ccc(Cl)cc32)c1C — remaining activity (enzyme activity; inhibitor; 0.5 µM): 46.7%
Cn1c2c(Cl)c(Cl)ccc2c2cc[nH]c(=O)c21 — ΔTm (thermal stability; DSF; 10 µM): 1 °C
O=C(NCCCNc1nc(Nc2cccc(NC(=O)N3CCCC3)c2)ncc1I)c1cccs1 — inhibition (enzyme activity; inhibitor; 1 µM): -16%
CNCc1ccccc1-c1csc([C@H](C)Nc2nc(C)nc3cc(OC)c(OC)cc23)c1 — remaining binding (cell-free assay; competition with immobilised ligand; 1 µM): 91%
Cc1ccc(NC(=O)c2ccc(CN3CCN(C)CC3)cc2)cc1Nc1nccc(-c2cccnc2)n1 — activity vs control (enzyme activity; inhibitor; 0.5 µM): 92.4%
CC(C)(C)c1nc(-c2cccc(NS(=O)(=O)c3c(F)cccc3F)c2F)c(-c2ccnc(N)n2)s1 — remaining activity (enzyme activity; inhibitor; radiometric; 1 µM): 89%
COc1cc2c(N3CCN(C(=O)Nc4ccc(OC(C)C)cc4)CC3)ncnc2cc1OCCCN1CCCCC1 — remaining signal (cell-free assay; 0.5 µM): 99.1%
O=C(Nc1cccnn1)N1CC(C/C=C/c2cncc(Oc3ccc(C(F)(F)F)cn3)n2)C1 — remaining binding (cell-free assay; competition with immobilised ligand; 1 µM): 100%
O=C(Nc1cnn(-c2csc(C(=O)NC3COC3)c2)c1)Nc1c(F)cccc1Cl — remaining activity (enzyme activity; inhibitor; 5 µM): 88.6%
O=C(N1CCS(=O)(=O)CC1)N1C[C@H](c2ccc(OC(F)(F)F)cc2)C[C@H](c2nc(C3CC3)no2)C1 — remaining binding (cell-free assay; competition with immobilised ligand; 1 µM): 100%
O=c1cc(-c2cccc3c2Sc2ccccc2S3)oc(N2CCOCC2)c1 — remaining activity (enzyme activity; inhibitor; 0.5 µM): 104%
